Source: PMC2574667 (Journal of Medicinal Chemistry, 2008)
“Also recorded” adds a separate entry of the source. Like-named read-outs stand apart in the source and are kept apart here. Blank lines part the entries; values can stand above or below the molecule they belong to.

Columns and labels:
[1] = type: physicochemical
Outline: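 Hydrolysis at 37 °C was run in 0.1 M phosphate pH 7.4 or 0.05 M citrate pH 3.8–4.6, in light-protected sealed bottles. Daily aliquots were scanned 200–400 nm for up to 11 days. First-order k came from ln(At − Ainf) versus time, with Ainf extrapolated when the reaction was incomplete. Runs in 1.0 M NaOH were followed directly in a thermostated spectrophotometer cell. Other media: NaOH, glycine/NaOH pH 10, phosphate pH 8.1.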

[2] = first order in hydroxide ion; cited from earlier work
[3] = system: intracellular L. major amastigotes; assay: Assay for leishmanicidal activity in infected macrophages; type: cell-based, Leishmania major; conditions: 125 or 250 µM, up to 72 h, macrophages from iNOS-deficient mice
Outline: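 Macrophages were thioglycolate-elicited from the peritoneum of C57BL/6 iNOS-deficient mice, harvested 4 days after ip thioglycolate, and plated at 3 × 10^5/well in RPMI-1640 with 2.5% or 5% FBS. They were infected 4 h at 5:1 with lesion-derived MHOM/IL/81/FE/BNI amastigotes, then treated 72 h with medium and compound refreshed at 24 and 48 h. Diff-Quick counts at 0, 48 and 72 h gave parasites per 100 macrophages, as mean ±SD.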

Nitrite accumulation = type: physicochemical; conditions: 37 °C; for nitrite recovery: 24 h incubation, PBS and cell culture medium containing 2.5% fetal calf serum
Outline: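 Compound at 0.25–1 mM was incubated 24 h at 37 °C, without cells, in PBS or in RPMI containing 2.5% fetal calf serum. NO release was estimated as accumulated nitrite by Griess assay. Solutions assayed immediately after dissolution served as the zero point.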

[4] = system: N-acetylglucosaminidase from jack bean; assay: Glycosidase-induced hydrolysis, jack bean enzyme; type: biochemical; conditions: 37 °C; for k, first order rate constant of enzymatic hydrolysis: JB enzyme 0.11 units/mL, 0.1 M phosphate pH 7.4, ultraviolet spectrophotometry
Outline: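 Jack bean β-N-acetylglucosaminidase (0.11 units/mL) was incubated with substrate (0.09–0.16 mM initial) at 37 °C in 0.1 M phosphate, pH 7.4, with 0.05 mM DTPA. NO was detected by chemiluminescence until evolution ceased, and the trace was integrated per mole of compound. Nitrite in the remaining solution was measured by Griess. First-order rate constants came from UV absorbance at 227 or 256 nm. Enzyme activity was checked with PNP-NAG at 25 °C.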

[5] = system: peritoneal exudate macrophages from iNOS-deficient mice; assay: Viability of macrophage monolayers; type: cell-based, mouse; conditions: concentrations tested (125 or 250 µM); trypan blue staining, MTT assay
Outline: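 Infected macrophage monolayers from iNOS-deficient mice were exposed to compound at 125 or 250 µM. Viability was checked by microscopy with trypan blue staining of dead cells. Mitochondrial activity of the whole monolayer was read photometrically as MTT reduction to formazan, in triplicate.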

[6] = system: peritoneal exudate macrophages from iNOS-deficient mice; assay: Nitrite accumulation; type: cell-based; conditions: 0.25 mM, medium with 2.5% fetal calf serum, iNOS^−/− mouse macrophages, 24 h
Outline: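 Peritoneal exudate macrophages from iNOS-deficient mice were cultured 24 h at 37 °C in RPMI containing 2.5% fetal calf serum with 0.25 mM compound, alongside cell-free medium and PBS. Supernatants were harvested and cumulative NO was estimated as nitrite by Griess assay. Further runs used 125 or 250 µM with 0–5% FCS.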

[7] = molecular target: N-acetylglucosaminidase from human placenta (Homo sapiens, UniProt P07686); assay: Glycosidase-induced hydrolysis, human placenta enzyme; type: biochemical; conditions: HP enzyme 0.044 units/mL, 37 °C, 0.1 M phosphate pH 7.4; ultraviolet spectrophotometry
Sequence of N-acetylglucosaminidase from human placenta (P07686 122-311 limits assumed): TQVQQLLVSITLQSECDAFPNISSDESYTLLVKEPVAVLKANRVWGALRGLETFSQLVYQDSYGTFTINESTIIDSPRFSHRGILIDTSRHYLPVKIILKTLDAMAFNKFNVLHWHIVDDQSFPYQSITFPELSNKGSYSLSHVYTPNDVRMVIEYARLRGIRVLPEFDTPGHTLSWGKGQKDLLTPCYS
Sequence of N-acetylglucosaminidase from human placenta (P07686 315-556 limits assumed): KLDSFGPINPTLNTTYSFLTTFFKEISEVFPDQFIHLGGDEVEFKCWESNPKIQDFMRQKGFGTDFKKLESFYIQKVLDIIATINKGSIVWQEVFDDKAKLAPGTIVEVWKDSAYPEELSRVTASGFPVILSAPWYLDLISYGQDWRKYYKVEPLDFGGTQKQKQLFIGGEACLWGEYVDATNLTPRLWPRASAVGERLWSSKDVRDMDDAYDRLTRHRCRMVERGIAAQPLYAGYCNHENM

[8] = phosphate buffer, pH 7.4, half-life pH 7.4, 0.1 M phosphate pH 7.4, 37 °C

half-life [1, 8]: > 14400 min
Structure (SMILES): CCN(CC)/[N+]([O-])=N/O[C@@H]1O[C@H](CO)[C@@H](O)[C@H](O)[C@H]1O [3a]
rate constant kOH^– of base-induced hydrolysis [2]: 0.0053 M⁻¹ s⁻¹

half-life ([1]; citrate buffer, pH 4.6, half-life pH 4.6, 0.05 M citrate pH 4.6, 37 °C): > 14400 min | nitrite recovery (Nitrite accumulation): little or no nitrite | NO generation on incubation with N-acetylglucosaminidase ([4]; parallel incubation to 9a): Negligible NO generation
Structure (SMILES): CCN(CC)/[N+]([O-])=N/O[C@H]1O[C@H](CO)[C@@H](O)[C@H](O)[C@@H]1O [5a, O^2-(α-D-Mannopyranosyl) 1-(N, N-Diethylamino)diazen-1-ium-1,2-diolate]
effect on number of intracellular L. major parasites [3]: borderline significance

Structure (SMILES): [O-][N+](=NO[C@H]1O[C@H](CO)[C@@H](O)[C@H](O)[C@@H]1O)N1CCCC1 [5b, O^2-(α-D-Mannopyranosyl) 1-(Pyrrolidin-1-yl)diazen-1-ium-1,2-diolate]
effect on number of intracellular L. major parasites [3]: only one of the mannosides (5a) showed any activity

Structure (SMILES): CCN(CC)/[N+]([O-])=N/O[C@@H]1O[C@@H](C)[C@@H](O)[C@@H](O)[C@@H]1O [7a, O^2-(β-L-Fucopyranosyl) 1-(N,N-Diethylamino)diazen-1-ium-1,2-diolate]
effect on number of intracellular L. major parasites [3]: Neither of the fucose derivatives had any perceivable effect

Structure (SMILES): C[C@@H]1O[C@H](ON=[N+]([O-])N(C)C)[C@@H](O)[C@H](O)[C@@H]1O [7c, O^2-(β-L-Fucopyranosyl) 1-(N,N-Dimethylamino)diazen-1-ium-1,2-diolate]
effect on number of intracellular L. major parasites [3]: Neither of the fucose derivatives had any perceivable effect

Structure (SMILES): CCN(CC)/[N+]([O-])=N/O[C@@H]1O[C@H](CO)[C@@H](O)[C@H](O)[C@H]1NC(C)=O [9a, O^2-(N-Acetyl-β-D-glucosaminyl) 1-(N,N-Diethylamino)diazen-1-ium-1,2-diolate]
toxicity to the macrophage host cells [5]: no observable toxicity | increase of nitrite yield by macrophages [6]: approximately doubled | effect on number of intracellular L. major parasites [3]: highly significant decrease; also recorded: decidedly antileishmanial | increase in hydrolysis rate relative to 9b ([1]; pH 7.4 phosphate buffer): > 20 fold | half-life [1, 8]: ~720 min | k, first order rate constant of enzymatic hydrolysis [7]: 0.00041 s⁻¹ | nitrite recovery (Nitrite accumulation): 10−20% | k, first order rate constant of enzymatic hydrolysis [4]: 0.00062 s⁻¹

Structure (SMILES): CC(=O)N[C@H]1[C@H](O/N=[N+](\[O-])N2CCCC2)O[C@H](CO)[C@@H](O)[C@@H]1O [9b, O^2-(β-D-N-Acetylglucosaminyl) 1-(Pyrrolidin-1-yl)diazen-1-ium-1,2-diolate]
toxicity to the macrophage host cells [5]: no observable toxicity | effect on number of intracellular L. major parasites [3]: highly significant decrease; also recorded: decidedly antileishmanial | k, first order rate constant of enzymatic hydrolysis [7]: 0.00036 s⁻¹ | hydrolysis in PBS relative to 9a (Nitrite accumulation; PBS, nitrite yield, 24 h): more than an order of magnitude slower | k, first order rate constant of enzymatic hydrolysis [4]: 0.00031 s⁻¹

half-life [1, 8]: ~720 min
Structure (SMILES): CCN(CC)/[N+]([O-])=N/O[C@H]1C[C@@H](O)[C@H](O)[C@@H](CO)O1 [11a, O^2-[2-Deoxy-β-D-glucopyranosyl] 1-(N,N-Diethylamino)diazen-1-ium-1,2-diolate]

Structure (SMILES): O=NO [Nitrite ion]
effect on number of intracellular L. major parasites [3]: devoid of antileishmanial activity

hydrolysis time ([1]; all pH values studied, 37 °C): within minutes
Structure (SMILES): CCN(CC)/[N+]([O-])=N\OC1CCCCO1 (centres unmarked) [compound 12, O^2-Tetrahydropyran-2-yl 1-(N,N-Diethylamino)diazen-1-ium-1,2-diolate]

Structure (SMILES): COC(=O)CCC(=O)NO[C@@H]1O[C@H](CO)[C@@H](O)[C@H](O)[C@H]1NC(C)=O [compound 13, N-(β-D-N′-Acetylglucosaminyloxy)succinamate O-Methyl Ester, reference compound]
effect on number of intracellular L. major parasites [3]: did not have any effect
